Assay [1] has as its target T1, Mt-PrsA (Mycobacterium tuberculosis, UniProt P9WKE3).
T1 sequence (P9WKE3 1-326): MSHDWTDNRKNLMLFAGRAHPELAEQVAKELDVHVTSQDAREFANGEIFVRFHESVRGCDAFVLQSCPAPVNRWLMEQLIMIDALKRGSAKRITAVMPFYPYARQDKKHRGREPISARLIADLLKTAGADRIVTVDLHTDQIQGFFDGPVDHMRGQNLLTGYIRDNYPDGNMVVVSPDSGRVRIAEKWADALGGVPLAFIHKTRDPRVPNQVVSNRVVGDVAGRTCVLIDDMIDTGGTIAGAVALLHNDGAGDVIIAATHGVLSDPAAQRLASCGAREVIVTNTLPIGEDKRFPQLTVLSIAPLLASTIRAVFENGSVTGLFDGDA
The assay can be described thus: Continuous enzyme-coupled spectrophotometric assay of Mt-PrsA. Format: biochemical.

In assay [2] the target is T1, Mt-PrsA. Nature of the assay: Intrinsic tryptophan fluorescence. Type of assay: binding. The essentials:
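Excitation was at 292 nm; emission spectra were taken at 300–400 nm 5 min after each ligand aliquot. ΔFemission at 335 nm was plotted against [L] and fitted for Kd and Hill n. R5P was titrated with or without 5 mM AMPPNP, and AMPPNP with or without 5 mM R5P.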

The target in assay [3] is T1, Mt-PrsA. Format: biochemical. The conditions noted are these: 2 mM final concentration, 37°C.
Assay [4] concerns arabinofuranosyltransferases EmbA, EmbB, EmbC and AftB. Format: biochemical, Mycobacterium smegmatis. The conditions noted are these: EMB 100 µg/mL; ADP 2 mM.
For assay [5], the target named is T1, Mt-PrsA. The conditions noted are these: 5 mM ligand. The essentials:
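Recombinant Mt-PrsA was purified by Ni2+-NTA with a 250 mM imidazole step to ~98% purity, then dialyzed into 50 mM KH2PO4 (pH 7.9), 300 mM NaCl, 1 mM DTT. Sedimentation velocity was run with absorbance optics using no ligand or 5 mM R5P, ATP or ADP. The read-out was the molar mass distribution c(M) against apparent molecular weight.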

[6] abbreviates: read-out: Kd (ITF), ligand alone, 70 µM Mt-PrsA.

This is an account of results in paper PMC3055594 (Glycobiology, 2010).

Like-named read-outs stand apart in the source and are kept apart here.

As for `Nc1ncnc2c1ncn2[C@@H]1O[C@H](COP(=O)(O)OP(=O)(O)O)[C@@H](O)[C@H]1O` [ADP], the Ki in assay [1] (read-out: Ki against increasing [ATP], saturating [R5P], Eq. (6)) is 522 µM. In addition, the “Hill coefficient (n) of binding (ITF)” value in assay [2] (ligand alone) worked out at 2. Further, the Kd in assay [2] (setting [6]) stood at 513 µM. Moreover, in assay [3], the “effect on Mt-PrsA activity / p[14C]Rpp formation” value is “strongly inhibited”. Moreover, the “effect on AraT-dependent product formation” value in assay [4] is “inhibition of any AraT-dependent product formation”. The “effect on oligomeric state of Mt-PrsA, c(M) distribution” value (“effect on oligomeric state of Mt-PrsA” below) in assay [5] was “shifted toward an increase in the hexameric state”.

Turning to `Nc1ncnc2c1ncn2C1OC(COP(=O)(O)OP(=O)(O)NP(=O)(O)O)C(O)C1O` (stereo not drawn) [AMPPNP, 5'-adenylyl-β,γ-imidodiphosphate], in assay [2] (5 mM R5P), the “Hill coefficient (n) for AMPPNP in the presence of R5P” value worked out at 5. Besides, the “Hill coefficient (n) of binding (ITF)” value in assay [2] (ligand alone) is on record as roughly 4. In addition, the Kd in assay [2] (setting [6]) amounted to 31 µM; in assay [2] (read-out: Kd for AMPPNP in the presence of R5P, 5 mM R5P), 28.2 µM.

Take `Nc1ncnc2c1ncn2[C@@H]1O[C@H](COP(=O)(O)OP(=O)(O)OP(=O)(O)O)[C@@H](O)[C@H]1O` [ATP]: the “apparent Hill coefficient (n), kinetics” value in assay [1] (increasing [ATP], saturating R5P, 50 mM Pi) is 1.68. Also, in assay [1] (saturating R5P, 50 mM Pi), the “Vmax for ATP” value came to 601 µmol⁻¹ min⁻¹ mg⁻¹. Also, the “S0.5 for ATP” value in assay [1] (saturating R5P, 50 mM Pi, Eq. (4)) came out at 62.65 µM. For the same compound, the “Hill coefficient (n) of binding (ITF)” value in assay [2] (ligand alone) is given as roughly 4. Also, in assay [2] (setting [6]), the Kd amounted to 28.3 µM. For the same compound, in assay [5], the “c(M) peak position” value was ~70,000 Da and the “effect on oligomeric state of Mt-PrsA” value was “reduction in the intensity of the hexameric species”.

`[Ca+2].[Cl-].[Cl-]` [CaCl2]: the “effect on Mt-PrsA activity / p[14C]Rpp formation” value in assay [3] is given as “loss of Mt-PrsA activity”.

For `CC[C@@H](CO)NCCN[C@@H](CC)CO` [EMB, ethambutol], the “effect on AraT-dependent product formation” value in assay [4] is given as “loss of the upper band with only the lower band remaining”.

`O=P(O)(O)O` [Pi, inorganic phosphate]: the “concentration required for full enzyme activation” value in assay [1] is recorded as 50 mM.

Turning to `O=C[C@H](O)[C@H](O)[C@H](O)COP(=O)(O)O` [R5P, ribose-5-phosphate], the Km in assay [1] (read-out: Km for R5P, saturating ATP, 50 mM Pi, Eq. (2)) was 8.2 µM. The “Vmax (increasing R5P)” value in assay [1] (saturating ATP, 50 mM Pi) stood at 530 µmol⁻¹ min⁻¹ mg⁻¹. In addition, the Kd in assay [2] (Kd (ITF), ligand alone, 70 µM Mt-PrsA) is 24.8 µM; in assay [2] (apparent Kd for R5P in the presence of AMPPNP, 5 mM AMPPNP), 21.4 µM. Besides, in assay [5], the “effect on oligomeric state of Mt-PrsA” value was “no apparent change in the equilibrium or oligomeric state”.

Broadly, the Ki is a dissociation constant, usually derived from enzyme kinetics or from competition with a known ligand. In general, Km refers to the substrate concentration at which the rate is half of its maximum.
